High-throughput results deposited in PubChem BioAssay by several laboratories.
Compounds with a hit are over-represented: about 9.8% of the library has one in this group of screens.
PMI act – phosphomannose isomerase (human) activation. purified human PMI, coupled resazurin fluorescence, 20 min; active compounds read high; 1 = vehicle control, 0 substrate-free wells. activation factor at 20 µM. hit rate 0.005% among 190,000;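 active = activation factor of 2 or more at 20 µM, relative to plate controls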
Target sequence (P34949 whole entry, looked up): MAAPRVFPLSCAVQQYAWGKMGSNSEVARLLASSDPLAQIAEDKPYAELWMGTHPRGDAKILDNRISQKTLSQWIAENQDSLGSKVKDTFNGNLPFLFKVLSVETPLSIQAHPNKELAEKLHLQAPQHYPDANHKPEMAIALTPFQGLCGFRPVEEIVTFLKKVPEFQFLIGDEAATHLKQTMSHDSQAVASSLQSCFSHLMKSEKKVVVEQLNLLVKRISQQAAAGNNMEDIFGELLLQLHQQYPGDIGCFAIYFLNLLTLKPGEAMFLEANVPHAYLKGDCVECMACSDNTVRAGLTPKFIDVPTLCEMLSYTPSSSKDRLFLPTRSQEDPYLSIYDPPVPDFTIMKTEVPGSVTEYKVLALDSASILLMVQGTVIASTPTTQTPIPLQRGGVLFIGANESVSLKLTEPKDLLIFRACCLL
WT yeast gro inh – growth inhibition of WT yeast, mitochondrial fusion screen. inhibition, % at 10 µM. AID 1362. mitochondrial fusion phenotypic screen, WT strain. hit rate 2.1% among 190,000; in the data active = inhibition above about 58%; tested in S. cerevisiae
Rad51 HR inh – Rad51 (human) homologous recombination inhibition | hRad51 DNA strand exchange, fluorescence dequenching | inhibition, % at 10 µM | hit rate 0.085% among 200,000;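 active = inhibition above 40% at the single screening dose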
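material = hRad51 filaments on single-stranded DNA | timing = filaments 15 min 37 °C, then compound 30 min | signal = FRET fluorescence dequenching, excitation 485 nm, emission 520 nm | benchmarks = control wells and blank wells on each plate | evaluation = percent inhibition relative to plate controls and blanks | compound = 10 µM final, single point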
Calpain2 inh – calpain II (pig) inhibition | purified calpain II, fluorogenic peptide substrate, 30 min | inhibition, % at 16 µM | hit rate 0.37% among 220,000 | AID 1236;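 active = inhibition above about 50%, limit read from the data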
L major viab – reduces viability of Leishmania major promastigotes | resazurin fluorescence viability | inhibition, % at 10 µM | hit rate 9% among 200,000; in the data active = inhibition above about 50%;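 note: promastigotes grown with compound for 44 hours at 28 °C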
PMI act hi M6P – increases human PMI activity with near-saturating mannose 6-phosphate. P34949. coupled PMI enzyme assay, resazurin fluorescence, 20 min; active compounds read high; 1 = untreated enzyme, 0 = substrate-free blank. activation factor at 20 µM. hit rate 0.34% among 190,000. AID 1216;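 active = activation factor of 2 or more at 20 µM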
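test system = human PMI in coupled enzyme assay | medium = HEPES-buffered pH 7.4 with magnesium and detergent | also added = 1.0 mM mannose-6-phosphate substrate with 0.22 mM NADP+ | compound = 20 µM single dose | times = 20 min incubation at room temperature | measured by = resorufin fluorescence (Ex 544/Em 590 nm) from resazurin via diaphorase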
A number is an active result; 0 = inactive; - = no result given.

SMILES | PMI act | WT yeast gro inh | Rad51 HR inh | Calpain2 inh | L major viab | PMI act hi M6P
OCCN1CCN(C(c2cccs2)c2ccc3cccnc3c2O)CC1 (stereo not drawn) | 0 | 0 | 0 | 0 | 52.8 | 0
Cc1ccccc1OCCNC(=O)/C=C/c1ccccc1 | 0 | 0 | - | 0 | 0 | 0
O=C(CSc1ccccc1C(=O)O)c1ccc([N+](=O)[O-])cc1 | 0 | 0 | - | 0 | 0 | 2.2
COc1cc(/C=N/N2C(=O)C3C4C=CC(CC4)C3C2=O)ccc1O (stereo not drawn) | 0 | 0 | - | 0 | 0 | 0
COc1ccc(/C=N/NC(=O)CNC(=O)c2ccc(S(=O)(=O)N3CCOCC3)cc2)cc1OC | 0 | 0 | 0 | 0 | 0 | 0
Cc1ccc(-c2nn3c(C)nnc3c3ccccc23)cc1S(=O)(=O)NC(C)c1ccccc1 (stereo not drawn) | 0 | 0 | 0 | 0 | 99 | 0
O=C(NCc1cccnc1)C1CCC(CNS(=O)(=O)c2ccc(Cl)cc2)CC1 (stereo not drawn) | 0 | 0 | 0 | 55.2 | 0 | 0
CCN(CC)c1ccc(/C=N/NC(=O)c2ccc([N+](=O)[O-])cc2)cc1 | 0 | 0 | 0 | 0 | 0 | 0
COCc1nc2ccccc2n1Cc1ccc(Br)cc1 | 0 | 0 | 0 | 57 | 0 | 0
O=C(OCC(=O)N1CCN(Cc2ccccc2)CC1)c1ccc(Cl)cc1 | 0 | 0 | 0 | 0 | 57 | 0
CCCc1c(C)[nH]c2ccc(NC(C)=O)cc2c1=O | 0 | 69 | 0 | 0 | 0 | 0
Nc1ccc2oc(-c3ccc4nc[nH]c4c3)nc2c1 | 0 | 0 | 0 | 0 | 0 | 0
CCOc1ccc(CN2CCN(Cc3cc4ccccc4[nH]3)CC2CCO)cc1 (stereo not drawn) | 0 | 0 | 0 | 0 | 78.7 | 0
O=C1CCC(C(=O)N2CCCC(C(=O)c3ccc4c5c(cccc35)CC4)C2)=NN1 (stereo not drawn) | 0 | 0 | 0 | 0 | 0 | 0
O=C(Nc1ccc(Cc2ccncc2)cc1)C1CCC(N2C(=O)C3C4C=CC(C4)C3C2=O)CC1 (stereo not drawn) | 0 | 0 | 0 | 0 | 62.3 | 0
COc1ccc(-c2nnc3sc(-c4ccco4)nn23)cc1OC | 0 | 0 | 0 | 0 | 0 | 0
COc1ccc(CC(=O)NNc2ncnc3c2cnn3Cc2ccccc2)cc1OC | - | - | 0 | 0 | - | -
O=C(C[n+]1cnn(CC(=O)c2ccc(Cl)cc2Cl)c1)c1ccc([N+](=O)[O-])cc1 | 0 | 0 | 0 | 0 | 83 | 0
O=S(=O)(c1ccc(Cl)c(C(F)(F)F)c1)N1CCN(c2ccccn2)CC1 | 0 | 0 | 0 | 0 | 0 | 0
COc1ccc(CNc2nc3c(c(=O)n(Cc4ccc(Cl)cc4)c(=O)n3C)n2C)cc1 | 0 | 0 | 0 | 84 | 0 | 0
O=C(NC(=S)Nc1ccc(N2CCOCC2)c(Cl)c1)c1cncc(Br)c1 | 0 | 0 | 0 | 0 | 82 | 0
O=C(COC(=O)c1ccccc1[N+](=O)[O-])c1ccc(C2CCCCC2)cc1 | 0 | 60 | 0 | 0 | 0 | 0
CN(C)S(=O)(=O)c1ccc(C(=O)NCC(=O)N/N=C/c2ccccc2)cc1 | 0 | 0 | 0 | 0 | 0 | 0
O=C(c1ccccc1)c1ccc(OCC(O)CN2CCOCC2)cc1 (stereo not drawn) | - | - | 0 | - | 0 | -
Cc1ccc(C(=O)O/N=C/c2c(Cl)n(C)c3ccccc23)cc1 | 0 | 0 | 0 | 0 | 0 | 0
SMILES | PMI act | WT yeast gro inh | Rad51 HR inh | Calpain2 inh | L major viab | PMI act hi M6P
Cc1ccc(-n2cnc(N)c2C(=O)c2cccc([N+](=O)[O-])c2)cc1 | - | - | 0 | 0 | - | -
CCOC(=O)c1c(NC(=O)C[n+]2ccc(Cc3ccccc3)cc2)sc(C)c1C | 0 | 0 | 0 | 0 | 53 | 0
Cc1ccc(Cl)cc1NC(=S)N(Cc1cccnc1)Cc1ccccc1Cl | 0 | 0 | 0 | 0 | 99 | 0
O=C(CNc1ccc(F)cc1)c1ccccc1 | 0 | 0 | 0 | 0 | 83 | 0
COc1cccc(/C(=N/O)C2CC2c2ccc(Cl)cc2)c1 (stereo not drawn) | 0 | 0 | 0 | 0 | 0 | 0
Cc1ccc(-c2nn(-c3ccccc3)cc2C=C2C(=O)CC(C)(C)CC2=O)cc1 | 0 | 0 | 0 | 0 | 96.5 | 0
Cc1ccc(SCC(=O)N(C)C2CCS(=O)(=O)C2)cc1 (stereo not drawn) | 0 | 0 | 0 | 0 | 0 | 0
CCOc1ccccc1/C=N/NC(=O)CSc1n[nH]c(=O)[nH]c1=O | 0 | 0 | 0 | 0 | 0 | 0
CCOC(=O)C1(CCCc2ccccc2)CCN(Cc2cnc(C)s2)CC1 | 0 | 0 | 0 | 0 | 77 | 0
COC(=O)c1ccc(-c2ccc(C(c3c(C)[nH][nH]c3=O)c3c(C)[nH][nH]c3=O)o2)cc1 | 0 | 0 | 0 | 0 | 97 | 0
CSc1nc(Oc2ccccc2)c2sccc2n1 | 0 | 0 | 0 | 54 | 0 | 0
CCOC(=O)Cn1c(=N)n(CCOc2ccc(OC)cc2)c2ccccc21 | 0 | 0 | 0 | 0 | 0 | 0
Cc1ccc(NC(=S)N(CCN(C)C)Cc2cc3cccc(C)c3[nH]c2=O)cc1 | 0 | 0 | 0 | 0 | 0 | 0
COc1ccc(NC(=O)c2cc(SC)ccc2Cl)cc1 | 0 | 0 | 0 | 0 | 0 | 0
CC1CCN(C(=O)c2ccc(SCc3ccccc3F)c([N+](=O)[O-])c2)CC1 | 0 | 0 | 0 | 0 | 69 | 0
CC(C)(C)c1ccc(OCCC(=O)NC2=NCCS2)cc1 | 0 | 76.5 | 0 | 0 | 0 | 0
COCCN1CCC(CNCc2cn(-c3cc(C)ccc3C)nc2-c2ccccc2)C1 (stereo not drawn) | 0 | 0 | 0 | 0 | 100 | 0
CC1CCCCC1n1c(=S)[nH]c2ccccc2c1=O (stereo not drawn) | 0 | 76 | 0 | 0 | 0 | 0
O=C1c2ccccc2OC2(C=Cc3ccccc3O2)N1Cc1ccccc1 (stereo not drawn) | 0 | 69 | - | 0 | 0 | 0
Cc1nn(C)c(Oc2cccc(C(F)(F)F)c2)c1C=O | 0 | 0 | 0 | 0 | 0 | 0
CCn1nc(C(=O)Nc2ccc3nc(C)sc3c2)c2ccccc2c1=O | 0 | 0 | 0 | 0 | 62.7 | 0
COCC(C)N1CC(O)=C(c2nc(-c3ccc(Cl)cc3)cs2)C1=N (stereo not drawn) | 0 | 0 | 0 | 0 | 0 | 0
CCOC(=O)c1cc(C)n(CCCN2CCOCC2)c1C | 0 | 0 | 0 | 0 | 90 | 0
Clc1ccc2nc(-c3ccccc3)c(CN3CCOCC3)n2c1 | 0 | 0 | 0 | 0 | 59.6 | 0
C#CC[N+]1(CC#Cc2ccccc2)CCCCC1 | 0 | 0 | 0 | 0 | 0 | 0
CC1(C)Cc2c(C#N)c(N3CCN(C(=O)c4ccccc4)CC3)nc(Cc3ccccc3)c2CO1 | 0 | 0 | 0 | 0 | 71 | 0
O=C(Nc1ccccc1CC[N+](=O)[O-])N1CCN(c2ccccc2)CC1 | 0 | 0 | 0 | 0 | 0 | 0
Cc1ncc([N+](=O)[O-])n1Cc1ccc(Br)cc1 | 0 | 0 | 0 | 0 | 90.5 | 0
Nn1c(SCc2cccc(Br)c2)nnc1-c1ccncc1 | - | - | 0 | 0 | - | -
